{"source": "paper PMC6432629", "about": "(The Prostate, 2016)", "key": {"[1]": {"test": "Stability of prodrug 11 in human plasma", "type": "in vitro ADME", "conditions": "human plasma (EDTA), 400 μM, 37°C, 24 hr, methanol precipitation, HPLC and MS", "summary_of_the_method": "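Compound from 10 mM DMSO stock was added to EDTA-anticoagulated human plasma, with a PBS control at the same concentration. Incubated at 37°C for 24 hr. At time points, 100 μl aliquots received 200 μl cold methanol, sat on ice 10 min, and were centrifuged at 13,000 rpm for 6 min. Supernatant analysed by HPLC and mass spectrometry.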"}, "[2]": {"tested_on": "PrEC cells", "test": "Cytotoxicity in normal prostatic epithelial cells in serum free media"}, "[3]": {"tested_on": "MCF-7", "test": "MTT cell proliferation", "conditions": "3-day exposure, media with 10% FBS"}, "[4]": {"tested_on": "LNCaP", "test": "MTT cell proliferation", "conditions": "3-day exposure, media with 10% FBS"}, "[5]": {"tested_on": "MDA-MB-231", "test": "MTT cell proliferation", "type": "cell-based, human", "conditions": "3-day exposure, media with 10% FBS"}, "[6]": {"tested_on": "FAP and DPPIV", "test": "Tandem hydrolysis by mixture of purified FAP and DPPIV", "type": "in vitro ADME", "conditions": "FAP 300 nM + DPPIV 30 nM, 37°C, HPLC and MS", "summary_of_the_method": "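FAP expressed in Schneider S2 cells (induced with 500 μM CuSO4) and purified from supernatant on Ni-NTA; DPPIV is human recombinant from sf9 cells. Enzymes (FAP 300 nM, DPPIV 30 nM) in 100 mM Tris, 100 mM NaCl, pH 7.8. Substrate from 10 mM DMSO stock, 250 μM final, 2.5% DMSO. Shaken at 37°C for 24 hr; time-point aliquots quenched in cold acetonitrile, then HPLC and MS.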"}, "[7]": {"target": "T1, FAP (Homo sapiens, UniProt Q12884)", "T1 sequence (Q12884 27-760 limits assumed)": "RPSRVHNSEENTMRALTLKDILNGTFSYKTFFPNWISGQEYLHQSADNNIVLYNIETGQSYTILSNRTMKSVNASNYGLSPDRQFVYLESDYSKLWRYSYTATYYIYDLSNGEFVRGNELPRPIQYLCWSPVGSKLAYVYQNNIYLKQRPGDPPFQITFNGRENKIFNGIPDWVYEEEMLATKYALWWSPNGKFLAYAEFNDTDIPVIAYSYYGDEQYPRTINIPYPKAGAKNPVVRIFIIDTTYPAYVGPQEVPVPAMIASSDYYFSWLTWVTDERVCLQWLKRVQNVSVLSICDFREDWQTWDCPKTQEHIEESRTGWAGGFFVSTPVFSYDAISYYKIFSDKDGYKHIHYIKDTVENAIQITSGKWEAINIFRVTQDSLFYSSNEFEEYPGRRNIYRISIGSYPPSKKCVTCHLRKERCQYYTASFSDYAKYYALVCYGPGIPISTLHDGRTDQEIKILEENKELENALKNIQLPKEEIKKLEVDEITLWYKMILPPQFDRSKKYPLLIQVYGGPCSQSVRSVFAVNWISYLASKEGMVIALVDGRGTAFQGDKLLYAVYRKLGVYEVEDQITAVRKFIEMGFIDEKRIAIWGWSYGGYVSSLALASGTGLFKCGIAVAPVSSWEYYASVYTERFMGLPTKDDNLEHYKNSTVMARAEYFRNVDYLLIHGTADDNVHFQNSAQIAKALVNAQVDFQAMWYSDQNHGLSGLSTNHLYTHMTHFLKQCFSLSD", "test": "FAP-mediated hydrolysis of prodrugs ex vivo", "type": "in vitro ADME", "conditions": "purified FAP 300 nM, 37°C, up to 24 hr"}, "[8]": {"tested_on": "PC3", "test": "MTT cell proliferation", "conditions": "3-day exposure, media with 10% FBS"}}, "note": "Numbered stars: 1 amine (or outer) side, 2 acyl side, 3 side chain; on linkers, the order of the positions; unused ones are H or OH. Square brackets hold non-standard residues; d marks the D form. Peptide text beside a SMILES is read from it. * marks the point of attachment. Emetine(N2') = CC[C@H]1CN2CCc3cc(OC)c(OC)cc3[C@@H]2C[C@@H]1C[C@@H]1c2cc(OC)c(OC)cc2CCN1*; PABC = O=C(OCc1ccc(N[*:1])cc1)[*:2]"}
{"smiles": "CC[C@H]1CN2CCc3cc(OC)c(OC)cc3[C@@H]2C[C@@H]1C[C@@H]1c2cc(OC)c(OC)cc2CCN1C(=O)OCc1ccc(NC(=O)[C@@H]2CCCN2C(=O)[C@H](C)NC(=O)[C@@H]2CCCN2C(=O)CNC(=O)[C@H](C)NC(=O)[C@@H]2CCCN2C(=O)CNC(=O)[C@H](CO)NC(=O)[C@H](C)NC(C)=O)cc1", "note": "[Compound 11] (Ac-ASGPAGPAP[PABC]-{Emetine(N2')})", "values": [{"measurement": "precursor 10 or emetine detected after incubation in human plasma", "setting": "[1]", "value": "No detectable amount"}, {"measurement": "cytotoxicity to PrEC at 100 nM and 1,000 nM (in words)", "setting": "[2]; 3-day exposure, keratinocyte serum free media, no FAP or DPPIV", "value": "not cytotoxic"}, {"measurement": "IC50", "setting": "[2]; read-out: calculated IC50 in the PrEC cell lines, 3-day exposure, expanded dose range, serum free media, absence of FAP and DPPIV", "value": 7.73, "unit": "µM"}, {"measurement": "fold less cytotoxic than emetine in PrEC", "setting": "[2]; serum free media, absence of FAP and DPPIV", "value": "more than 200 fold"}, {"measurement": "cytotoxicity / IC50 compared with emetine, MCF-7 (in words)", "setting": "[3]", "value": "identical to that for emetine"}, {"measurement": "cytotoxicity / IC50 compared with emetine, LNCaP (in words)", "setting": "[4]", "value": "identical to that for emetine"}, {"measurement": "IC50 compared with emetine, MDA-MB-231 (in words)", "setting": "[5]", "value": "identical to that for emetine"}, {"measurement": "% emetine formed from 11, 2 hr", "setting": "[6]; 2 hr", "value": 22, "unit": "%"}, {"measurement": "% precursor 10 formed from 11, 2 hr", "setting": "[6]; 2 hr", "value": 56, "unit": "%"}, {"measurement": "% emetine formed from 11, 4 hr", "setting": "[6]; 4 hr", "value": 36, "unit": "%"}, {"measurement": "% precursor 10 formed from 11, 4 hr", "setting": "[6]; 4 hr", "value": 58, "unit": "%"}, {"measurement": "% precursor 10 in solution, 24 hr", "setting": "[6]; 24 hr", "value": 25, "unit": "%"}, {"measurement": "cleavage by recombinant purified FAP (in words)", "setting": "[7]", "value": "progressively cleaved to the intermediate (precursor) 10"}, {"measurement": "cytotoxicity / IC50 compared with emetine, PC3 (in words)", "setting": "[8]", "value": "identical to that for emetine"}]}
